# Experimental data taken from ChEMBL document CHEMBL4373727, “Thienopyrimidinone Derivatives That Inhibit Bacterial tRNA (Guanine37-N1)-Methyltransferase (TrmD) by Restructuring the Active Site with a Tyrosine-Flipping Mechanism” (J Med Chem, 2019).
# Active and inactive are the calls of the source. Unless noted, no cut-off for these calls is given here.
# How the values were obtained:
# Klebsiella pneumoniae = experiment: Antibacterial activity against Klebsiella pneumoniae ATCC 13883 incubated for 24 hrs by serial broth microdilution method; assay type: functional, organism-based
# In short: (§1)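 Log-phase cultures from four colonies grown overnight at 37 °C, inoculated at ~5×10^5 cells/mL in cation-adjusted Mueller–Hinton broth with serially diluted compound. Grown 24 h at 37 °C, then OD600 read. MIC50/MIC90 are the concentrations giving 50%/90% growth inhibition relative to drug-free controls. Two independent experiments in duplicate.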
# Salmonella enteritidis = experiment: Antibacterial activity against Salmonella enteritidis ATCC 13076 incubated for 24 hrs by serial broth microdilution method; assay type: functional; conditions: Salmonella enterica subsp. enterica serovar Enteritidis; in short: as §1
# Pseudomonas aeruginosa = experiment: Antibacterial activity against Pseudomonas aeruginosa PA14 incubated for 24 hrs by serial broth microdilution method; assay type: functional, organism-based; in short: as §1
# Acinetobacter baumannii = experiment: Antibacterial activity against Acinetobacter baumannii ATCC 17961 incubated for 24 hrs by serial broth microdilution method; assay type: functional; in short: as §1
# [1] = system: Mycolicibacterium smegmatis; experiment: Antibacterial activity against Mycolicibacterium smegmatis MC2 155 at 100 uM incubated for 24 hrs; assay type: functional, organism-based
# In short: (§2)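 Single-concentration growth screen: 100 μM test compound with log-phase bacteria at about 5×10^5 cells/mL. Incubation 24 h at 37 °C. Growth read by OD600 and given as percent of untreated control. MRSA was grown in cation-adjusted Mueller–Hinton broth. M. smegmatis was grown in complete Middlebrook 7H9. Ampicillin and kanamycin served as positive controls.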
# [2] = molecular target: T1, tRNA (guanine-N(1)-)-methyltransferase (Pseudomonas aeruginosa (strain ATCC 15692 / DSM 22644 / CIP 104116 / JCM14847 / LMG 12228 / 1C / PRS 101 / PAO1), UniProt Q9HXQ1); experiment: Inhibition of Pseudomonas aeruginosa tRNA (guanine(37)-N1)-methyltransferase (Leu5 to Asp25 residues) expressed in Escherichia coli BL21 (DE3) Rosetta T1R cells assessed as reduction in S-adenosyl-L-homocysteine production preincubated for 15 mins followed by 1.5 uM of tRNALeu(CAG) substrate and SAM addition and measured after 45 mins by MTase-Glo assay
# T1 sequence (Q9HXQ1 whole entry): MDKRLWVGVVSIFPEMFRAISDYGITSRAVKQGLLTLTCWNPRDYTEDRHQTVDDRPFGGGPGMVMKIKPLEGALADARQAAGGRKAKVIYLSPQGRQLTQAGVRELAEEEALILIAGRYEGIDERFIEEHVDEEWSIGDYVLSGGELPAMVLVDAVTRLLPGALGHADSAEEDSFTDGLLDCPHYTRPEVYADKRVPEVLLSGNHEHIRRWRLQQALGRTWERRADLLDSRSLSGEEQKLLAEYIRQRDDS
# In short: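 MTase-Glo luminescence assay. 8 nM TrmD preincubated 15 min at ambient temperature with serially diluted inhibitor (0–500 μM) in 50 mM Tris-HCl pH 8.0, 80 mM NaCl, 1 mM MgCl2, 0.5 mM DTT, 0.01% Triton X-100. Reaction with 2 μM SAM and tRNALeu(CAG), 45 min at 37 °C. Detection 30 min in the dark, SAH read against a standard curve. IC50 by nonlinear regression. Two independent experiments in duplicate.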
# Enterococcus faecalis [3] = experiment: Antibacterial activity against Enterococcus faecalis ATCC 51299 at 100 uM incubated for 24 hrs; assay type: functional, organism-based
# In short: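 Single-concentration screen in brain heart infusion broth. Log-phase cells at ~5×10^5 cells/mL were grown with 100 μM compound for 24 h at 37 °C. Growth was read as OD600 and expressed as a percentage of untreated wells. DMSO and blank controls were included.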
# Staphylococcus aureus [4] = experiment: Antibacterial activity against methicillin-resistant Staphylococcus aureus ATCC 43300 at 100 uM incubated for 24 hrs; assay type: functional, organism-based; in short: as §2
# Staphylococcus aureus [5] = experiment: Antibacterial activity against methicillin-resistant Staphylococcus aureus ATCC 43300 incubated for 24 hrs by serial broth microdilution method; assay type: functional
# In short: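 Growth read by OD600. MRSA in cation-adjusted Mueller–Hinton broth, M. smegmatis in complete 7H9. MIC50 and MIC90 are 50% and 90% growth inhibition versus drug-free controls. Two independent experiments, each in duplicate.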
# Streptococcus pneumoniae [6] = experiment: Antibacterial activity against Streptococcus pneumoniae ATCC 49619 at 100 uM incubated for 24 hrs; assay type: functional, organism-based
# In short: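 Single 100 μM screen in MH medium with 3% defibrinated sheep blood at 37 °C under 5% CO2, ~5×10^5 cells/mL, 24 h.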
# [7] = system: Mycobacterium tuberculosis; experiment: Antibacterial activity against Mycobacterium tuberculosis ATCC 27294 at 100 uM incubated for 7 days; assay type: functional, organism-based
# Streptococcus pneumoniae [8] = experiment: Antibacterial activity against Streptococcus pneumoniae ATCC 49619 incubated for 24 hrs by serial broth microdilution method; assay type: functional
# In short: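 Cultured in MH medium plus 3% defibrinated sheep blood at 37 °C, 5% CO2. Log-phase inoculum ~5×10^5 cells/mL was exposed to serial compound dilutions for 24 h. MIC50/MIC90 are relative to drug-free controls. Two independent experiments in duplicate.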
# Enterococcus faecalis [9] = experiment: Antibacterial activity against Enterococcus faecalis ATCC 51299 incubated for 24 hrs by serial broth microdilution method; assay type: functional, organism-based
# In short: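 Broth microdilution in brain heart infusion broth, ~5×10^5 cells/mL log-phase inoculum, serial compound dilutions, 24 h at 37 °C, OD600 read-out. MIC50/MIC90 are the concentrations giving 50%/90% growth inhibition relative to drug-free controls. Two independent experiments in duplicate.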
# Escherichia coli = experiment: Antibacterial activity against Escherichia coli BW25113 incubated for 24 hrs by serial broth microdilution method; assay type: functional, organism-based; in short: as §1
# Erythrocyte = experiment: Hemolytic activity in human RBC at 100 uM measured after 1 hr; assay type: ADME, cell-based
# In short: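 Fresh human RBCs were PBS-washed and resuspended to OD600 24, then mixed 1:1 by volume with compound serially diluted in PBS. Incubated 1 h at 37 °C without shaking and centrifuged at 1000g for 15 min. Triton X-100 served as positive control. Run in triplicate.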
# [10] = molecular target: T2, tRNA (guanine-N(1)-)-methyltransferase (Pseudomonas aeruginosa (strain ATCC 15692 / DSM 22644 / CIP 104116 / JCM14847 / LMG 12228 / 1C / PRS 101 / PAO1)) (UniProt Q9HXQ1); experiment: Binding affinity to Pseudomonas aeruginosa tRNA (guanine(37)-N1)-methyltransferase (Leu5 to Asp25 residues) expressed in Escherichia coli BL21 (DE3) Rosetta T1R cells assessed as thermal stabilization of protein by measuring change in melting temperature at 0.1 mM by SYPRO orange based thermal shift assay
# T2 sequence (whole entry): T1 sequence (Q9HXQ1 whole entry)
# In short: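 Thermal shift: 4 μM TrmD with 5× SYPRO Orange and ligand in 50 mM Tris-HCl pH 8, 150 mM NaCl, 1 mM MgCl2, 1 mM DTT, 0.05% Tween-20. Buffer-only control. Heated from 25 to 95 °C in a real-time PCR instrument, and Tm taken as the unfolding midpoint. Ligand levels: SAH 2 mM, inhibitors 0.1 mM.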
Structure (SMILES),Activity (Klebsiella pneumoniae),Activity (Salmonella enteritidis),Activity (Pseudomonas aeruginosa),Activity (Acinetobacter baumannii),Activity [1],IC50 [2] [nM],Activity (Enterococcus faecalis [3]),Activity (Staphylococcus aureus [4]),Activity (Staphylococcus aureus [5]),Activity (Streptococcus pneumoniae [6]),Activity [7],Activity (Streptococcus pneumoniae [8]),Activity (Enterococcus faecalis [9]),Activity (Escherichia coli),Activity (Erythrocyte),ΔTm [10] [°C]
O=C(NCc1ccc(CNC(=O)c2cc(=O)c(O)cn2O)cc1)c1csc2nc[nH]c(=O)c12,inactive,inactive,inactive,inactive,inactive,700,inactive,inactive,inactive,inactive,inactive,inactive,inactive,inactive,Non-Toxic,
O=C(NCc1ccc(CNCc2ccccc2)cc1)c1csc2nc[nH]c(=O)c12,,,,,inactive,130,inactive,inactive,,inactive,inactive,,,,Non-Toxic,
CCCCCCCCN(Cc1ccccc1)Cc1ccc(CNC(=O)c2csc3nc[nH]c(=O)c23)cc1,,,,,inactive,12000,inactive,inactive,,inactive,inactive,,,,Non-Toxic,
CCCCCCCCN(CC)Cc1ccc(CNC(=O)c2csc3nc[nH]c(=O)c23)cc1,,,,,inactive,370,inactive,inactive,,inactive,inactive,,,,,
CCCCCNCc1ccc(CNC(=O)c2csc3nc[nH]c(=O)c23)cc1,,,,,inactive,85,inactive,inactive,,inactive,inactive,,,,Non-Toxic,
O=C(NCc1ccc(CNCCOCCO)cc1)c1csc2nc[nH]c(=O)c12,,,,,inactive,110,inactive,inactive,,inactive,inactive,,,,Non-Toxic,
CCN(CC)Cc1ccc(CNC(=O)c2csc3nc[nH]c(=O)c23)cc1,,,,,inactive,730,inactive,inactive,,inactive,inactive,,,,Non-Toxic,
O=C(NCc1ccc(CNC2CCCCC2)cc1)c1csc2nc[nH]c(=O)c12,,,,,inactive,790,inactive,inactive,,inactive,inactive,,,,Non-Toxic,
CCCCCCCCNCc1ccc(CNC(=O)c2csc3ncnc(OCc4ccc(N=[N+]=[N-])cc4)c23)cc1,,,,,,1800,,,,,,,,,,1 to 2
CCCCNCc1ccc(CNC(=O)c2csc3nc[nH]c(=O)c23)cc1,,,,,inactive,150,inactive,inactive,,inactive,inactive,,,,Non-Toxic,
CCOCCOCCNCc1ccc(CNC(=O)c2csc3nc[nH]c(=O)c23)cc1,,,,,inactive,210,inactive,inactive,,inactive,inactive,,,,,
CCCCCCN(Cc1ccccc1)Cc1ccc(CNC(=O)c2csc3nc[nH]c(=O)c23)cc1,,,,,inactive,2200,inactive,inactive,,inactive,inactive,,,,,
Cl.NCCCCNCc1ccc(CNC(=O)c2csc3nc[nH]c(=O)c23)cc1,inactive,inactive,inactive,inactive,inactive,80,inactive,inactive,inactive,inactive,inactive,inactive,inactive,inactive,Non-Toxic,
CCN(Cc1ccccc1)Cc1ccc(CNC(=O)c2csc3nc[nH]c(=O)c23)cc1,,,,,inactive,2200,inactive,inactive,,inactive,inactive,,,,Non-Toxic,
O=C(NCc1ccc(CN2CCOCC2)cc1)c1csc2nc[nH]c(=O)c12,,,,,inactive,3000,inactive,inactive,,inactive,inactive,,,,Non-Toxic,
Cl.NCCOCCOCCNCc1ccc(CNC(=O)c2csc3nc[nH]c(=O)c23)cc1,inactive,inactive,inactive,inactive,inactive,450,inactive,inactive,inactive,inactive,inactive,inactive,inactive,inactive,Non-Toxic,
O=C(NCc1ccc(CN2CCCCC2)cc1)c1csc2nc[nH]c(=O)c12,,,,,inactive,1100,inactive,inactive,,inactive,inactive,,,,Non-Toxic,
CCN(Cc1ccc(CNC(=O)c2csc3nc[nH]c(=O)c23)cc1)C1CCCCC1,,,,,inactive,490,inactive,inactive,,inactive,inactive,,,,Non-Toxic,
O=C(NCc1ccc(CNC23CC4CC(CC(C4)C2)C3)cc1)c1csc2nc[nH]c(=O)c12,,,,,inactive,720,inactive,inactive,,inactive,inactive,,,,Non-Toxic,
